Like-named read-outs stand apart in the source and are kept apart here. One block for each compound: values may come before it.
Legend:
[1] = type: in vivo, human; settings: for tmax / half-life: human, plasma, oral; for tmax: median (min-max); for half-life: arithmetic mean (SD); for AUCu/dose, geometric least-squares mean / Cmax,u/dose, geometric least-squares mean: unbound
[2] = type: in vivo, human; settings: for AUCu, geometric least-squares mean / Cmax,u, geometric least-squares mean / AUCu / Cmax,u: unbound
MEK1 = settings: cited from earlier work
plasma proteins = test: Unbound fraction in plasma; type: in vitro ADME, human
Procedure, shortened: (§1)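 Unbound fraction was measured in human plasma by ultrafiltration after a single oral dose. Ultrafiltrate was analysed by LC-MS/MS in MRM mode with carbon-13 internal standards. Within each subject, the mean percentage unbound from 3 results was applied to all of that subject's samples to give the average fraction unbound (fu,av).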

[3] = Unbound fraction in plasma; type: in vitro ADME, human; settings: human, plasma, oral, fu,av, hepatic impairment study, median (min-max)
Procedure, shortened: as §1

[4] = Hepatic impairment study: excretion in urine; type: in vivo, human
Procedure, shortened: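 Urine from hepatic-impairment and healthy subjects was collected at −12 to 0 h predose, then 0–6, 6–12, 12–24, 24–36 and 36–48 h, and every 24 h to 120 h after a single oral dose. Dosing followed an overnight fast, with fasting until 4 h postdose. Analytes were measured by LC-MS/MS (positive electrospray, MRM) against carbon-13 internal standards.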

[5] = cited from earlier work
[6] = Hepatic impairment study: safety and tolerability; type: in vivo, human
Procedure, shortened: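 Adverse events were collected from screening until follow-up at 7–14 days postdose and coded by System Organ Class and preferred term (MedDRA 17.0). Vital signs, ECGs and clinical laboratory tests were also recorded. Single fasted oral doses were 50 mg (mild), 50 or 25 mg (moderate), 20 mg (severe Child-Pugh) and 50 mg (healthy).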

[7] = Renal impairment study: excretion in urine and blood dialysate; type: in vivo, human
Procedure, shortened: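 Subjects were ESRD patients on haemodialysis or healthy subjects with creatinine clearance >80 mL/min, each given 50 mg orally while fasted. ESRD patients were dosed once after dialysis and, after a washout of ≥7 days, once 1 h before dialysis. Urine was collected predose and in intervals to 72 h. Dialysate spot samples were taken every 30 min, and parameters were derived by the area under the excretion rate curve method. Analysis was by LC-MS/MS.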

[8] = Renal impairment study: safety and tolerability; type: in vivo, human
Procedure, shortened: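 In the renal-impairment study, adverse events were recorded from screening until follow-up and coded by System Organ Class and preferred term (MedDRA 17.0). Vital signs, ECGs and clinical laboratory tests were also recorded. All subjects received a single fasted oral 50 mg dose. Healthy subjects returned for follow-up 3–7 days later.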

[9] = severe hepatic impairment, 20 mg
[10] = moderate hepatic impairment, 50 or 25 mg
[11] = non-Asian patients, 75 mg twice daily, used as exposure limit
[12] = healthy subjects, 50 mg, geometric mean (gCV%)
[13] = ESRD, treatment period 1 (50 mg after dialysis), geometric mean (gCV%)

plasma concentrations ([1]; hepatic impairment study, largely below the lower limit of quantification): < 2 ng/mL
plasma concentrations ([2]; renal impairment study, largely below the lower limit of quantification): < 2 ng/mL
SMILES: Cn1cnc2c(F)c(Nc3ccc(Br)cc3Cl)c(C(N)=O)cc21 [selumetinib amide]
less active than selumetinib (MEK1): up to 50 fold

difference of unbound fraction compared with healthy subjects (plasma proteins; hepatic impairment study, mild or moderate impairment): ≤ 20%
increase in the unbound fraction compared with healthy subjects (plasma proteins; hepatic impairment study, severe impairment): ~90%
fraction unbound (plasma proteins; human, plasma, oral, 50 mg, fu,av, renal impairment study, healthy subjects, median (min-max)): 0.004
fraction unbound ([3]; 20 mg, severe impairment): 0.0065
fraction unbound ([3]; 50 mg, healthy subjects): 0.0035
fraction unbound ([3]; 50 mg, mild impairment): 0.0028
fraction unbound ([3]; 50 mg, moderate impairment, 50 mg dose only): 0.003
dose excreted in urine ([4]; healthy subjects, 50 mg): 0.44%
dose excreted in urine ([4]; mild hepatic impairment, 50 mg): 0.46%
dose excreted in urine ([4]; moderate hepatic impairment): 0.50%
dose excreted in urine [4, 9]: 0.90%
AUC/dose, geometric least-squares mean ([1]; healthy subjects, 50 mg): 53.64 ng·h/mL/mg
Cmax/dose, geometric least-squares mean ([1]; healthy subjects, 50 mg): 18.88 ng/mL/mg
tmax ([1]; 20 mg, severe hepatic impairment): 1 h
half-life ([1]; 50 mg, t1/2, healthy subjects): 8.02 h
half-life ([1]; 50 mg, t1/2, mild hepatic impairment): 7.72 h
half-life ([1]; 50 mg, t1/2, moderate hepatic impairment, 50 mg dose only): 9.92 h
tmax ([1]; 50 mg, healthy subjects): 1 h
tmax ([1]; 50 mg, mild hepatic impairment): 1.25 h
tmax ([1]; 50 mg, moderate hepatic impairment, 50 mg dose only): 1 h
AUC/dose lower than in healthy subjects ([1]; mild hepatic impairment): 14%
Cmax/dose lower than in healthy subjects ([1]; mild hepatic impairment): 22%
AUC/dose, geometric least-squares mean ([1]; mild hepatic impairment, 50 mg): 45.93 ng·h/mL/mg
Cmax/dose, geometric least-squares mean ([1]; mild hepatic impairment, 50 mg): 14.82 ng/mL/mg
AUC/dose higher than in healthy subjects ([1]; moderate hepatic impairment): 59%
Cmax/dose higher than in healthy subjects ([1]; moderate hepatic impairment): 25%
AUC/dose, geometric least-squares mean [1, 10]: 85.11 ng·h/mL/mg
Cmax/dose, geometric least-squares mean [1, 10]: 23.57 ng/mL/mg
AUC/dose higher than in healthy subjects ([1]; severe hepatic impairment): 57%
AUC/dose, geometric least-squares mean [1, 9]: 84.29 ng·h/mL/mg
Cmax/dose, geometric least-squares mean [1, 9]: 18.53 ng/mL/mg
AUCu/dose, geometric least-squares mean ([1]; healthy subjects, 50 mg): 0.1837 ng·h/mL/mg
Cmax,u/dose, geometric least-squares mean ([1]; healthy subjects, 50 mg): 0.06473 ng/mL/mg
AUCu/dose, geometric least-squares mean ([1]; mild hepatic impairment, 50 mg): 0.1271 ng·h/mL/mg
Cmax,u/dose, geometric least-squares mean ([1]; mild hepatic impairment, 50 mg): 0.04094 ng/mL/mg
AUCu/dose, geometric least-squares mean [1, 10]: 0.2585 ng·h/mL/mg
Cmax,u/dose, geometric least-squares mean [1, 10]: 0.07165 ng/mL/mg
AUCu/dose, geometric least-squares mean [1, 9]: 0.5828 ng·h/mL/mg
Cmax,u/dose, geometric least-squares mean [1, 9]: 0.1280 ng/mL/mg
AUC lower in the ESRD group (dosed post dialysis) vs healthy subjects ([2]; 50 mg): 28%
AUC lower when dosed before vs after dialysis ([2]; ESRD, 50 mg): 17%
Cmax lower when dosed before vs after dialysis ([2]; ESRD, 50 mg): 30%
CL/F [2, 12]: 19.1 L/h
Cmax ([2]; human, plasma, oral, 50 mg, Cmax, healthy subjects, geometric mean (gCV%)): 863 ng/mL
half-life ([2]; human, plasma, oral, 50 mg, t1/2, healthy subjects, arithmetic mean (SD)): 7.34 h
AUCu, geometric least-squares mean ([2]; ESRD, treatment period 1): 10.25 ng·h/mL
Cmax,u, geometric least-squares mean ([2]; ESRD, treatment period 1): 3.95 ng/mL
AUCu [2, 13]: 10.3 (20.1) ng·h/mL
Cmax,u [2, 13]: 3.95 (34.7) ng/mL
AUCu, geometric least-squares mean ([2]; healthy subjects): 10.55 ng·h/mL
Cmax,u, geometric least-squares mean ([2]; healthy subjects): 3.48 ng/mL
AUCu [2, 12]: 10.6 (23.0) ng·h/mL
Cmax,u [2, 12]: 3.48 (42.5) ng/mL
dose excreted in dialysate ([7]; ESRD, dosed 1 h before dialysis): 0.92%
fraction excreted in urine ([7]; healthy subjects, 50 mg): 0.49%
clearance ([7]; human, blood dialysate, oral, 50 mg): 9.63 mL/min
dialysis clearance in ESRD as percentage of CL/F in the healthy subjects group ([7]; in vivo): approximately 3%
SMILES: Cn1cnc2c(F)c(Nc3ccc(Br)cc3Cl)c(C(=O)NOCCO)cc21 [Selumetinib]
dose linearity of pharmacokinetics ([5]; healthy volunteers): linear pharmacokinetics up to 75 mg
mean steady-state AUC(0-12) [5, 11]: 4736 ng·h/mL
mean steady-state Cmax [5, 11]: 1307 ng/mL
most frequently reported AEs, diarrhea and vomiting, each ([6]; all 32 subjects (N = 2 each)): 6.3%
subjects reporting at least 1 AE ([6]; all 32 subjects, mild or moderate severity): 15.6%
tolerability ([6]; single oral dose 20-50 mg): well tolerated
AEs reported ([8]; healthy subjects, 50 mg): No AEs were reported
tolerability ([8]; single oral dose 50 mg): well tolerated

— PMC5412920 (Journal of Clinical Pharmacology, 2016)
